# Source: ChEMBL document CHEMBL1125331, “6-Hydroxy-3-n-propyl-2,3,4,5-tetrahydro-1H-3-benzazepine and analogs: new centrally acting 5-HT1A receptor agonists” (J Med Chem, 1992)
# Key:
# [1] = molecular target: T1, 5-hydroxytryptamine receptor 1A (Rattus norvegicus, UniProt P19327); test: Inhibitory activity against 5-hydroxytryptamine 1A receptor in rats, using [3H]8-OH-DPAT as radioligand
# T1 sequence (P19327 whole entry): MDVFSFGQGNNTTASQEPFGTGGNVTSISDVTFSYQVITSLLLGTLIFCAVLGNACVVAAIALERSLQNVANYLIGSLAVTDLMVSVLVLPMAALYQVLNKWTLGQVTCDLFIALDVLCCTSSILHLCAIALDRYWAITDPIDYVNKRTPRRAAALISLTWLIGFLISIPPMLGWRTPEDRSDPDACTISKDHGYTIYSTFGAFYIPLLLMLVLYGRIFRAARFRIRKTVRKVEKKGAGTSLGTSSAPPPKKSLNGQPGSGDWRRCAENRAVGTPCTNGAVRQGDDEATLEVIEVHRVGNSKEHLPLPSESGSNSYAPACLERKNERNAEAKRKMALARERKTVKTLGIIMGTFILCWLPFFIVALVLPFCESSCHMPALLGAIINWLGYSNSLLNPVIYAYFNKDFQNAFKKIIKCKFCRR
# Outline: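 Rat whole-brain membranes (minus brainstem and cerebellum) in 50 mM Tris pH 8.0 with 120 mM NaCl, 4 mM CaCl2, 4 mM MgCl2 and 10 μM pargyline. Rapid filtration, then scintillation counting. Nonspecific binding defined with 10 μM 5-HT. IC50 by semi-log plot and linear regression.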
# D(2) dopamine receptor = D(2) dopamine receptor (Rattus norvegicus, UniProt P61169); test: Inhibitory activity against Dopamine receptor D2 in rats using [3H]spiperone as radioligand
# D(2) dopamine receptor, sequence (P61169 whole entry): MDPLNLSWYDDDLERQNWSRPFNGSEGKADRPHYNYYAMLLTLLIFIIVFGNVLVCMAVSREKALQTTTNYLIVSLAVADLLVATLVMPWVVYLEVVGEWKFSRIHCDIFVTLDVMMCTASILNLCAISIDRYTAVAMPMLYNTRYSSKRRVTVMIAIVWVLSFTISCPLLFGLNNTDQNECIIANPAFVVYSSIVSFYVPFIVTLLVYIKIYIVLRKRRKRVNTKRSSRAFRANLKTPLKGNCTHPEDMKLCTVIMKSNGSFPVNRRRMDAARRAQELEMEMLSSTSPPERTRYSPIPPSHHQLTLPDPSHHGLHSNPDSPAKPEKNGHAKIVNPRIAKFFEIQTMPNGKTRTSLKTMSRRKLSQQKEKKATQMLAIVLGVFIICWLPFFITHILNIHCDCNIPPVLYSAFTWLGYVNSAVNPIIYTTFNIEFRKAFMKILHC
# Outline: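 Rat striatal membranes in 50 mM potassium phosphate buffer pH 7.4 were incubated with 0.5 nM [3H]spiperone for 10 min at 37 °C. Specific binding was defined with 10 μM 6,7-ADTN.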
# Rattus norvegicus [2] = test: Effect evaluated in vivo on 5-HTP accumulation in limbic system at a dose 3.1 umol/kg (s.c.); type: functional
# Outline: (§1)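 Male Sprague-Dawley rats (200–300 g) were pretreated with reserpine 5 mg/kg sc 18 h before. Test compound was given sc at 5 mL/kg in neutral solution. 5-HT synthesis rate was indexed by […] 5-HTP accumulation after decarboxylase inhibition with NSD 1015, measured by HPLC-electrochemical detection. Dose-response used 4–6 dose levels, n = 4.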
# Rattus norvegicus [3] = test: Effect evaluated in vivo on 5-HTP accumulation in limbic system at a dose 50 umol/kg (s.c.); type: functional; outline: as §1
# Rattus norvegicus [4] = test: Effect evaluated in vivo on 5-HTP accumulation in limbic system at a dose 6.25 umol/kg (p.o.); type: functional
# Outline: (§2)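 Oral dosing in male Sprague-Dawley rats (200–300 g) pretreated with reserpine 5 mg/kg sc 18 h before. After decarboxylase inhibition with NSD 1015, brain 5-HTP or dopa accumulation (HPLC-electrochemical detection) indexed 5-HT synthesis, DA synthesis (limbic) or NE synthesis (hemispheres, mainly cortex).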
# Rattus norvegicus [5] = test: Effect evaluated in vivo on NE synthesis in NE-rich hemispheres at a 0.78 dose uM/kg(sc); type: functional
# Outline: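 Rats pretreated with reserpine 5 mg/kg sc 18 h before received test compound sc at 5 mL/kg in neutral solution. After decarboxylase inhibition with NSD 1015, dopa accumulation in hemispheres (mainly cortex) was measured by HPLC-electrochemical detection as an index of NE synthesis. Dose-response used 4–6 dose levels, n = 4.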
# Rattus norvegicus [6] = test: Effect evaluated in vivo on 5-HTP accumulation in corpus striatum at a dose 100 umol/kg (p.o.); type: functional
# Outline: (§3)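 Male Sprague-Dawley rats (200–300 g) were pretreated with reserpine 5 mg/kg sc 18 h beforehand. Test drug was given at neutral pH, 5 mL/kg. Aromatic amino acid decarboxylase was blocked with NSD 1015. 5-HTP in the dissected brain region was assayed by HPLC with electrochemical detection.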
# Rattus norvegicus [7] = test: Effect evaluated in vivo on 5-HTP accumulation in corpus striatum at a dose 12.5 umol/kg (s.c.); type: functional; outline: as §3
# Rattus norvegicus [8] = test: Effect evaluated in vivo on 5-HTP accumulation in corpus striatum at a dose 25 umol/kg (p.o.); type: functional; outline: as §3
# Rattus norvegicus [9] = test: Effect evaluated in vivo on 5-HTP accumulation in corpus striatum at a dose 3.1 umol/kg (s.c.); type: functional; outline: as §3
# Rattus norvegicus [10] = test: Effect evaluated in vivo on 5-HTP accumulation in corpus striatum after perioral administration; type: functional; outline: as §3
# Rattus norvegicus [11] = test: Effect evaluated in vivo on 5-HTP accumulation in limbic system after perioral administration; type: functional; outline: as §3
# Rattus norvegicus [12] = test: Effect evaluated in vivo on 5-HTP accumulation in limbic system after subcutaneous administration; type: functional; conditions: sc; outline: as §3
# Rattus norvegicus [13] = test: Effect evaluated in vivo on NE synthesis in NE-rich hemispheres after perioral administration; type: functional; outline: as §2
# Rattus norvegicus [14] = test: Effect evaluated in vivo on 5-HTP accumulation in corpus striatum at a dose 50 umol/kg (s.c.); type: functional; outline: as §3
# Rattus norvegicus [15] = test: Effect evaluated in vivo on 5-HTP accumulation in corpus striatum at a dose 6.25 umol/kg (p.o.); type: functional; outline: as §3
# Rattus norvegicus [16] = test: Effect evaluated in vivo on 5-HTP accumulation in limbic system at a dose 0.78 umol/kg (s.c.); type: functional; outline: as §3
# Rattus norvegicus [17] = test: Effect evaluated in vivo on 5-HTP accumulation in limbic system at a dose 1.56 umol/kg (p.o.); type: functional; outline: as §2
# Rattus norvegicus [18] = test: Effect evaluated in vivo on 5-HTP accumulation in limbic system at a dose 100 umol/kg (p.o.); type: functional; outline: as §2
# Rattus norvegicus [19] = test: Effect evaluated in vivo on 5-HTP accumulation in limbic system at a dose 12.5 umol/kg (s.c.); type: functional; outline: as §1
# Rattus norvegicus [20] = test: Effect evaluated in vivo on 5-HTP accumulation in limbic system at a dose 25 umol/kg (p.o.); type: functional; outline: as §2
# Rattus norvegicus [21] = test: Effect evaluated in vivo on 5-HTP accumulation in NE-rich hemispheres after subcutaneous administration; type: functional; conditions: sc; outline: as §3
# Rattus norvegicus [22] = test: Effect evaluated in vivo on 5-HTP accumulation in NE-rich hemispheres at a 1.56 dose uM/kg(po); type: functional; outline: as §3
# Rattus norvegicus [23] = test: Effect evaluated in vivo on 5-HTP accumulation in NE-rich hemispheres at a 100 dose uM/kg(po); type: functional; outline: as §3
# Rattus norvegicus [24] = test: Effect evaluated in vivo on 5-HTP accumulation in NE-rich hemispheres at a 12.5 dose uM/kg(sc); type: functional; outline: as §3
# Rattus norvegicus [25] = test: Effect evaluated in vivo on 5-HTP accumulation in NE-rich hemispheres at a 25 dose uM/kg(po); type: functional; outline: as §3
# Rattus norvegicus [26] = test: Effect evaluated in vivo on 5-HTP accumulation in NE-rich hemispheres at a 3.1 dose uM/kg(sc); type: functional; outline: as §3
# Rattus norvegicus [27] = test: Effect evaluated in vivo on 5-HTP accumulation in NE-rich hemispheres at a 50 dose uM/kg(sc); type: functional; outline: as §3
# Rattus norvegicus [28] = test: Effect evaluated in vivo on 5-HTP accumulation in NE-rich hemispheres at a 6.25d ose uM/kg(po); type: functional; outline: as §3
# Rattus norvegicus [29] = test: Effect evaluated in vivo on 5-HTP accumulation in corpus striatum after subcutaneous administration; type: functional; conditions: sc; outline: as §3
# Rattus norvegicus [30] = test: Effect evaluated in vivo on 5-HTP accumulation in corpus striatum at a dose 0.78 umol/kg (s.c.); type: functional; outline: as §3
# Rattus norvegicus [31] = test: Effect evaluated in vivo on 5-HTP accumulation in corpus striatum at a dose 1.56 umol/kg (p.o.); type: functional; outline: as §3
# Rattus norvegicus [32] = test: The compound was tested in vivo for locomotor activity in rats at 50 umol/kg after subcutaneous administration; type: functional
# Outline: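 Male Sprague-Dawley rats received reserpine 5 mg/kg sc in the neck 18 h before testing. Test compound was given sc in the neck (n = 4). Rats were placed singly in photocell motility meters immediately after dosing, and counts were accumulated over 30 min (tests 9 a.m.–1 p.m.). Gross behaviour, including 5-HT syndrome, was observed throughout.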
structure (smiles),measurement,setting,value
CCCN1CCc2cccc(OC)c2CC1,IC50,[1],63 nM
same,IC50,D(2) dopamine receptor,3.6 µM
same,Control,Rattus norvegicus [2],48%
same,Control,Rattus norvegicus [3],61%
same,Control,Rattus norvegicus [4],77%
same,Control,Rattus norvegicus [5],92%
same,Control,Rattus norvegicus [6],56%
same,Control,Rattus norvegicus [7],48%
same,Control,Rattus norvegicus [8],65%
same,Control,Rattus norvegicus [9],53%
same,ED50,Rattus norvegicus [10],10 µmol/kg
same,ED50,Rattus norvegicus [11],7 µmol/kg
same,ED50,Rattus norvegicus [12],1.5 µmol/kg
same,ED50,Rattus norvegicus [13],13 µmol/kg
same,Control,Rattus norvegicus [14],63%
same,Control,Rattus norvegicus [15],79%
same,Control,Rattus norvegicus [16],99%
same,Control,Rattus norvegicus [17],99%
same,Control,Rattus norvegicus [18],47%
same,Control,Rattus norvegicus [19],42%
same,Control,Rattus norvegicus [20],58%
same,ED50,Rattus norvegicus [21],1.5 µmol/kg
same,Control,Rattus norvegicus [22],101%
same,Control,Rattus norvegicus [23],53%
same,Control,Rattus norvegicus [24],48%
same,Control,Rattus norvegicus [25],58%
same,Control,Rattus norvegicus [26],47%
same,Control,Rattus norvegicus [27],58%
same,Control,Rattus norvegicus [28],84%
same,ED50,Rattus norvegicus [29],1 µmol/kg
same,Control,Rattus norvegicus [30],74%
same,Control,Rattus norvegicus [31],97%
same,Locomotor activity,Rattus norvegicus [32],197
